Screening data from PubChem BioAssay.
GSTO1 counter: GSTO1 inhibition, counter-screen for RBBP9 inhibitors; P78417; recombinant GSTO1, activity-based probe fluorescence polarization; inhibition, % at 5.96 µM; 300,000 compounds, 1.1% hits; AID 1974;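 active = inhibition above the campaign mean inhibition plus 3 SD, cut at about 35% in these data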;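 also: 0% = GSTO1-1 with DMSO and 100% = wells lacking GSTO1-1 enzyme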
HKDC1 inhibitor: blocks human hexokinase HKDC1 activity. Q2TB90. recombinant HKDC1, G6PDH/diaphorase resazurin coupled fluorescence. inhibition, % at 20 µM. 340,000 compounds, 0.16% hits;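 active = inhibition above about 35% when tested at 20 µM, limit read from the data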;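 also: plate controls were DMSO wells with enzyme for no effect and DMSO wells lacking enzyme for full effect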
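Material: recombinant HKDC1 hexokinase; Amount: HKDC1 at 5 µg/mL; Medium: Tris pH 8.0 buffer with MgCl2, Tween-20, BSA, BME; Schedule: 90 min reaction incubation at room temperature, dark; Technique: coupled resazurin fluorescence, excitation 525 nm, emission 613 nm.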
UCH37 DUB inh: human UCH37 deubiquitinating enzyme inhibition | AID 588478 | Q9Y5K5 | inhibition, % (concentration not given with the values) | purified proteasome/UCH37, Ub-AMC cleavage fluorescence | 330,000 compounds, 0.33% hits;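 active = mean inhibition over replicate wells above about 20%, limit read from the data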;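 also: 0% = compound-free wells with enzyme and 100% = wells lacking proteasome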
Target sequence (Q9Y5K5 whole entry, looked up): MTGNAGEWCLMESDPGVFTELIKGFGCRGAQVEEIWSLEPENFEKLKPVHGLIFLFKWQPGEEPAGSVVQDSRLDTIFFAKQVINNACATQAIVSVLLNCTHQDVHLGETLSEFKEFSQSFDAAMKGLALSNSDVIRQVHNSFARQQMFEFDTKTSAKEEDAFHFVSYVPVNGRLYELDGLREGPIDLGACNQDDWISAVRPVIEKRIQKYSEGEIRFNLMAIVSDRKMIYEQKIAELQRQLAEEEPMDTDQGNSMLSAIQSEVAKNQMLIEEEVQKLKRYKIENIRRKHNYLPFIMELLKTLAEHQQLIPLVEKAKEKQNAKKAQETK
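assay system = human UCH37 enzyme supplied as purified proteasome complex | amount = proteasome at 0.15 nM in the dispensed enzyme solution | schedule = 30 min compound-proteasome preincubation then 25 min substrate reaction, room temperature | measured by = fluorescence, ex 355 nm, em 460 nm | benchmarks = no-proteasome wells (full inhibition) and compound-free wells (no inhibition)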
TDP2 absorb: TDP2 (human) inhibition, absorbance primary screen; O95551; recombinant TDP2, T5PNP hydrolysis, p-nitrophenol absorbance 415 nm; inhibition, % at 12.8 µM; 370,000 compounds, 0.34% hits; AID 720702;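 active = inhibition above the mean of all tested compounds plus 3 SD, set per campaign, cut at about 25% in these data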;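 also: 0% = DMSO with enzyme and 100% = buffer with substrate but no TDP2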
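test system = human TDP2 enzyme | input = TDP2 enzyme at 120 nM final | medium = 50 mM Tris-HCl pH 7.5 with Mg2+, KCl, DTT, BSA | also added = T5PNP substrate, 5 mM | times = 2 h at 37 °C | technique = epi absorbance | benchmarks = high control without enzyme, low control DMSO plus TDP2 | replication = each compound tested once, singlicate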
CTSL1 counter: cathepsin L1 inhibition, PFM18AAP counter-screen. inhibition, % at 5.96 µM. recombinant F. hepatica cathepsin L1, Z-Leu-Arg-MCA fluorescence. 300,000 compounds, 0.49% hits;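 active = inhibition above the mean of all tested compounds plus 3 SD, set per screening campaign, cut at about 17% in these data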;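 also: 0% = plate median of test compound wells and 100% = 1 µM Z-Phe-Ala-diazomethylketone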
PAD4 inh: PAD4 (human) enzyme inhibition; 330,000 compounds, 0.41% hits; Q9UM07; recombinant PAD4, RCA probe fluorescence polarization; inhibition, % at 6.36 µM;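 active = percent inhibition above a cutoff equal to the mean of all tested compounds plus 3 SD, cut at about 15% in these data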;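 also: 0% = PAD4 with RCA probe and DMSO and 100% = probe without PAD4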
* = called active by the depositor; nt = no result shown. An excerpt weighted towards active compounds, which were near 1.6% of everything screened.

SMILES | GSTO1 counter | HKDC1 inhibitor | UCH37 DUB inh | TDP2 absorb | CTSL1 counter | PAD4 inh
Cc1cc([N+](=O)[O-])nn1CC(=O)NN=Cc1ccccc1F | nt | nt | 1 | nt | nt | nt
O=C(CSC1CN(C(c2ccccc2)c2ccccc2)C1)NN=Cc1ccc(Cl)cc1Cl | nt | nt | 2 | nt | nt | nt
O=C1CSC(=NN=Cc2ccccc2)N1Cc1ccco1 | nt | nt | 6 | nt | nt | nt
Cc1ccc(/C=C/C(=O)OC(C)C(=O)Nc2ccc(Cl)cn2)o1 (centres undefined) | -7 | -12 | -2 | -5 | 28* | -1
Cc1ccc2oc(=O)c3cc(C(=O)NCCCN4C(C)CCCC4C)sc3c2c1 (centres undefined) | -2 | 11 | -27 | 3 | 17* | -4
O=C(N/C(=C/c1ccc([N+](=O)[O-])cc1)C(=O)N1CCCC1)c1ccccc1 | -8 | -1 | 8 | 8 | 1 | 4
CCc1ccc(NC2=CC(=O)C(=O)c3ccccc32)cc1 | nt | 23 | 20 | 24 | nt | nt
Cc1cc(/C=N/NC(N)=S)c(C)n1-c1ccc(Cl)cc1 | -32 | -10 | nt | 7 | 17* | -1
CCc1ccc(-c2ccc(SCC(=O)Nc3nnc(C)s3)nn2)cc1 | 36* | -2 | 2 | 9 | -10 | 0
COCCNC(=O)/C(C#N)=C/C=C/c1ccccc1[N+](=O)[O-] | 44* | 4 | -79 | 11 | 3 | -1
CSc1ccc(S(=O)(=O)N2CCC(C(=O)N3CCc4ccccc4C3)CC2)cc1 | 6 | 4 | 3 | 1 | 19* | 4
Cc1ccc(C2CC2C(=NO)c2ccc(F)cc2)cc1 (centres undefined) | nt | nt | 1 | nt | nt | nt
CC(CCC(C)C(C)(C)C)[C@@H]1CC[C@H]2C3C[C@H](OS(O)(=S)=S)[C@H]4C[C@H](OS(O)(=S)=S)[C@@H](OS(O)(=S)=S)C[C@]4(C)[C@H]3CC[C@]12C (some centres undefined) (tested in a mixture with another compound) | nt | 81* | nt | nt | nt | -36
OCCC1CN(Cc2cccn2-c2ccccn2)CCN1C1CCCCC1 (centres undefined) | 1 | 0 | 2 | -13 | 74* | 3
CC(=NNC(=O)c1ccc(NN=C(C)c2ccc(O)cc2)cc1)c1ccc(O)cc1 | nt | nt | -49 | nt | nt | nt
COC/C=C/C1=CC2=CC(=O)C(C)(O)C(=O)C2=CO1 (centres undefined) | 42* | nt | nt | nt | 0 | 1
CCc1ccc(C(=O)CN(C#N)c2nc(C)cc(C)n2)cc1 | -21 | -2 | 3 | -2 | 58* | 3
C#CCOCCOCCOCCNc1nc(N2CCN(C(=O)[C@H](CCCN=C(N)N)n3cc(C(N)[C@@H](C)CC)nn3)CC2)nc(N2CCN(C(=O)[C@H](CCC(=O)O)n3cc([C@@H](N)CCCCN)nn3)CC2)n1 (some centres undefined) | nt | 2 | 33* | 4 | nt | -3
C[n+]1cccc(C(=O)NN=Cc2ccc3c(c2)OCO3)c1 | nt | nt | 13 | nt | nt | nt
O=C(CSc1nnc(Cc2cc(=O)[nH]c(=O)[nH]2)n1-c1ccccc1)N1CCCCC1 | -3 | -3 | 4 | -4 | -3 | 2
O=C(O)c1ccccc1/C=N/Nc1ccc(S(=O)(=O)N2CCOCC2)cc1[N+](=O)[O-] | 1 | -4 | nt | -8 | 4 | -1
ON=C1CCC(=NO)c2nn(-c3ccccc3)nc21 | nt | nt | 2 | nt | nt | nt
CC(=NNC(=O)c1cccc(S(=O)(=O)N2CCCC2)c1)c1ccc(F)cc1 | nt | nt | 1 | nt | nt | nt
COc1cccc(C(=O)NC(=S)Nc2ccccc2N2CCCC2)c1 | 24 | 6 | 19 | 9 | 23* | -2
N#C/C(=C/c1ccc(-c2cc(C(=O)O)cc(C(=O)O)c2)o1)c1nc2ccccc2s1 | -93 | nt | 28* | nt | 7 | -33
SMILES | GSTO1 counter | HKDC1 inhibitor | UCH37 DUB inh | TDP2 absorb | CTSL1 counter | PAD4 inh
CCc1nnc(NC(=O)CSc2nnc(Cc3ccccc3)n2Cc2ccccc2)s1 | -7 | -1 | 5 | 2 | 0 | 2
COc1cc(O)c(C=NNC(=O)c2ccncc2)c(OC)c1[N+](=O)[O-] | nt | nt | 14 | nt | nt | nt
COC(=O)c1ccc(-c2ccco2)n1Cc1nc(-c2ccc(OC)c(OC)c2)oc1C | -2 | -2 | 4 | -5 | 19* | 1
CC(C)N=C(N)N=C(N)Nc1ccc(Cl)cc1 | 2 | 0 | 1 | 8 | -1 | 2
CCOC(=O)c1cc2c(s1)-c1c(C)cccc1OC2 | 8 | -3 | -247 | 8 | 18* | -10
CC(=NNc1ccc(C(=O)O)cc1)c1ccc(O)c(O)c1O | nt | nt | 21* | nt | nt | nt
